In ChEMBL document CHEMBL3259700, “2-Amino-1,3,4-thiadiazoles in the 7-hydroxy-N-neopentyl spiropiperidine indolinyl series as potent P2Y1 receptor antagonists” (Bioorg Med Chem Lett, 2014):
pIC50, pKi: −log10 of the molar value.

Legend:
[1] = Antiplatelet activity in human platelet-rich plasma assessed as inhibition of ADP-induced platelet aggregation in presence of 10 uM ADP
[2] = target: T1, P2Y purinoceptor 1 (Homo sapiens, UniProt P47900); test: Inhibition of P2Y1 receptor in human washed platelets assessed as decrease in 2-methylthio-ADP-induced calcium signal transduction pathway activation by FLIPR assay; format: functional
[3] = Metabolic stability in rat liver microsomes assessed as compound remaining after 10 mins; format: ADME; conditions: read-out: Stability
Procedure, shortened: (§1)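 Test compound incubated 10 min with 0.5 µM rat or human liver microsomes; percentage of parent remaining measured.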

[4] = Metabolic stability in human liver microsomes assessed as compound remaining after 10 mins; format: ADME; conditions: read-out: Stability; procedure, shortened: as §1
[5] = Clearance in rat at 0.5 mg/kg, iv and 0.5 mg/kg, po; format: ADME, organism-based; conditions: in vivo
Procedure, shortened: (§2)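 Cassette PK in rats, 0.5 mg/kg iv and 0.5 mg/kg p.o., vehicle 70% water, 10% ethanol, 10% cremophor, 10% N,N-dimethylacetamide; plasma trough concentrations taken 24 h after iv and p.o. dosing.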

[6] = Volume of distribution at steady state in rat at 0.5 mg/kg, iv and 0.5 mg/kg, po; format: ADME, organism-based; conditions: in vivo, read-out: Vdss; procedure, shortened: as §2
[7] = Half life in rat at 0.5 mg/kg, iv and 0.5 mg/kg, po; format: ADME, organism-based; conditions: in vivo; procedure, shortened: as §2
[8] = Total AUC in rat at 0.5 mg/kg, iv; format: ADME, organism-based; design: time AUCmax, dose 0.5 mg/kg, route intravenous; conditions: in vivo; procedure, shortened: as §2
[9] = Trough plasma concentration in rat at 0.5 mg/kg, iv after 24 hrs; format: ADME, organism-based; design: dose 0.5 mg/kg, route intravenous; conditions: read-out: Cmin; procedure, shortened: as §2
[10] = Trough plasma concentration in rat at 0.5 mg/kg, po after 24 hrs; format: ADME, organism-based; design: dose 0.5 mg/kg, route oral; conditions: read-out: Cmin; procedure, shortened: as §2
[11] = Oral bioavailability in rat at 0.5 mg/kg; format: ADME, organism-based; conditions: in vivo; procedure, shortened: as §2
[12] = target: T1, P2Y purinoceptor 1; test: Displacement of [33P]2-MeS-ADP from human cloned P2Y1 receptor expressed in HEK293 cells by SPA analysis; format: cell-based
[13] = Antiplatelet activity in human platelet-rich plasma assessed as inhibition of ADP-induced platelet aggregation in presence of 2.5 uM ADP

T1 sequence (P47900 whole entry): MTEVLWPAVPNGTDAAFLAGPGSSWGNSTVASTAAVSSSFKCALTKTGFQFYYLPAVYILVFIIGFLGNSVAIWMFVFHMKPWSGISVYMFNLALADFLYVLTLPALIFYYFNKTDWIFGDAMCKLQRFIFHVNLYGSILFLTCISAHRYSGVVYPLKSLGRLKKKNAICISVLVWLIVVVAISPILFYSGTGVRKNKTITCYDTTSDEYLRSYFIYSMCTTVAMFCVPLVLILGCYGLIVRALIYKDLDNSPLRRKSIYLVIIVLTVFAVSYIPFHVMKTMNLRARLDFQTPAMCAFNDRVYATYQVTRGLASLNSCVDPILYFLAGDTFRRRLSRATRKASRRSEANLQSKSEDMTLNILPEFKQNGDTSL

CC(C)(C)CN1CCC2(CC1)CN(c1ccccc1Nc1cc(-c3ccccc3)on1)c1c(O)ccc(Cl)c12
pIC50 [1]: 5.05

Cc1cc(-c2nnc(Nc3ccccc3N3CC4(CCN(CC(C)(C)C)CC4)c4c(Cl)ccc(O)c43)s2)n(C)n1
pIC50 [2]: 9.70
pIC50 [1]: 6.05
remaining at 10 min [3]: 75%

CC(C)(C)CN1CCC2(CC1)CN(c1ccccc1Nc1nnc(-c3ccc(C(F)(F)F)cc3)s1)c1c(O)ccc(C(F)(F)F)c12
pIC50 [2]: 10.10
pIC50 [1]: 6.35
remaining at 10 min [3]: 87%
remaining at 10 min [4]: 86%
clearance [5]: 4 mL/min/kg
Vd [6]: 6 L/kg
half-life [7]: 24 h
AUC [8]: 4.63 µM·h
concentration at 24 h [9]: 46 nM
concentration at 24 h [10]: 12 nM
bioavailability [11]: 22%

CC(C)(C)CN1CCC2(CC1)CN(c1ccccc1Nc1nnc(-c3ccc(OC(F)(F)F)cc3)s1)c1c(O)ccc(Cl)c12
pIC50 [2]: 9.20
pIC50 [1]: 6.05
remaining at 10 min [3]: 94%
remaining at 10 min [4]: 99%
clearance [5]: 2.1 mL/min/kg
Vd [6]: 2.1 L/kg
half-life [7]: 12 h
AUC [8]: 6.21 µM·h
concentration at 24 h [9]: 95 nM
concentration at 24 h [10]: 30 nM
bioavailability [11]: 28%

CC(C)(C)CN1CCC2(CC1)CN(c1ccccc1Nc1nnc(-c3cccc(Cl)c3)s1)c1c(O)ccc(Cl)c12
pIC50 [2]: 8.44
pIC50 [1]: 5.59

CC(C)(C)CN1CCC2(CC1)CN(c1ccccc1Nc1nnc(-c3ccc(OC(F)(F)F)cc3)s1)c1c(O)ccc(F)c12
pKi [12]: 8.28
pIC50 [2]: 8.57
pIC50 [1]: 5.80

CC(C)(C)CN1CCC2(CC1)CN(c1ccccc1Nc1nnc(-c3ccccc3)s1)c1c(O)ccc(C(F)(F)F)c12
pKi [12]: 8.02
pIC50 [2]: 9.72
pIC50 [1]: 6.00

CC(C)(C)c1ccccc1Oc1ncccc1NC(=O)Nc1ccc(OC(F)(F)F)cc1
pIC50 [1]: 4.96

CC(C)(C)CN1CCC2(CC1)CN(c1ccccc1Nc1nc(-c3ccccc3)ns1)c1c(O)ccc(Cl)c12
pIC50 [2]: 8.19
pIC50 [1]: 5.27

COC(=O)c1ccc(O)c2c1C1(CCN(CC(C)(C)C)CC1)CN2c1ccccc1Nc1nnc(-c2ccc(C(C)(C)C)cc2)s1
pIC50 [2]: 9.49
pIC50 [1]: 6.08

CC(C)(C)CN1CCC2(CC1)CN(c1ccccc1Nc1nc(-c3ccccc3)cs1)c1c(O)ccc(Cl)c12
pKi [12]: 7.70
pIC50 [2]: 7.27
pIC50 [1]: < 5.00

CC(C)(C)c1ccccc1Oc1ncccc1Nc1nnc(-c2ccc(C(F)(F)F)cc2)s1
pIC50 [13]: 5.12

CC(C)(C)CN1CCC2(CC1)CN(c1ccccc1Nc1nnc(-c3ccccc3Cl)s1)c1c(O)ccc(Cl)c12
pIC50 [2]: 8.01
pIC50 [1]: 4.96

Cc1ccc(-c2ccc(Nc3ccccc3N3CC4(CCN(CC(C)(C)C)CC4)c4c(Cl)ccc(O)c43)nc2)cc1
pKi [12]: 6.46
pIC50 [1]: < 5.00

CC(C)(C)CN1CCC2(CC1)CN(c1ccccc1Nc1nnc(-c3ccc(C(C)(C)C)cc3)s1)c1c(O)ccc(C(F)(F)F)c12
pIC50 [2]: 9.68
pIC50 [1]: 6.06
remaining at 10 min [3]: 84%
remaining at 10 min [4]: 82%
clearance [5]: 1.8 mL/min/kg
Vd [6]: 1.2 L/kg
half-life [7]: 13 h
AUC [8]: 6.96 µM·h
concentration at 24 h [9]: 54 nM
concentration at 24 h [10]: 3.6 nM
bioavailability [11]: 14%

CC(C)(C)CN1CCC2(CC1)CN(c1ccccc1Nc1nnc(-c3ccccc3)o1)c1c(O)ccc(Cl)c12
pKi [12]: 8.21
pIC50 [2]: 7.31
pIC50 [1]: < 5.00

CN(C)CC(C)(C)COc1cccc(-c2sc(Nc3cccnc3Oc3ccccc3C(C)(C)C)nc2C(F)(F)F)c1
pIC50 [13]: 5.28
pIC50 [1]: 4.24

CC(C)(C)CN1CCC2(CC1)CN(c1ccccc1Nc1cnc(-c3ccccc3)cn1)c1c(O)ccc(Cl)c12
pKi [12]: 7.31
pIC50 [1]: < 4.40

CC(C)(C)CN1CCC2(CC1)CN(c1ccccc1Nc1ccc(-c3ccccc3)nn1)c1c(O)ccc(Cl)c12
pKi [12]: 6.29
pIC50 [1]: < 4.40

CC(C)(C)CN1CCC2(CC1)CN(c1ccccc1Nc1nnc(-c3cnccn3)s1)c1c(O)ccc(Cl)c12
pIC50 [2]: 8.82
pIC50 [1]: 6.03
remaining at 10 min [3]: 37%

CC(C)(C)CN1CCC2(CC1)CN(c1ccccc1NC(=O)Nc1nc3ccc(Cl)nc3s1)c1c(O)ccc(Cl)c12
pKi [12]: 8.10
pIC50 [1]: 6.89
remaining at 10 min [3]: 86%
remaining at 10 min [4]: 100%
clearance [5]: 10 mL/min/kg
Vd [6]: 5.4 L/kg
half-life [7]: 9.9 h
AUC [8]: 1.33 µM·h
concentration at 24 h [9]: 10 nM
concentration at 24 h [10]: 4.1 nM
bioavailability [11]: 36%

CC(C)(C)CN1CCC2(CC1)CN(c1ccccc1Nc1nnc(-c3ccc(Cl)cc3)s1)c1c(O)ccc(Cl)c12
pIC50 [2]: 8.80
pIC50 [1]: 5.89

CC(C)(C)CN1CCC2(CC1)CN(c1ccccc1Nc1nnc(-c3ccc(C(C)(C)C)cc3)s1)c1c(O)ccc(C#N)c12
pKi [12]: 8.01
pIC50 [2]: 9.47
pIC50 [1]: 5.92

CC(C)(C)CN1CCC2(CC1)CN(c1ccccc1Nc1ncc(-c3ccccc3)s1)c1c(O)ccc(Cl)c12
pKi [12]: 7.77
pIC50 [2]: 8.64
pIC50 [1]: 5.43
